From ChEMBL document CHEMBL1649135, “Use of a surface plasmon resonance method to investigate antibiotic and plasma protein interactions” (Antimicrob Agents Chemother, 2009)
≈ marks a conversion by molar mass, not a printed value.

Key:
Albumin [1] = target: T1, Albumin (Homo sapiens, UniProt P02768); experiment: Binding affinity to human serum albumin assessed as fraction of binding sites occupied by compound at 130 to 180 ug/ml by SPR; assay type: ADME; conditions: isolated protein
Method in brief: (§1)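 SPR on a BIACORE 3000 at 25°C. HSA was amine-coupled to a CM5 chip at 40 µg/ml in 10 mM acetate, pH 5.2. Drug was injected from 400 µM to 0.1 µM in twofold dilutions in PBS with 5% DMSO at 50 µl/min, with 30 s association and 30 s dissociation. Responses were reference-subtracted, read 10 s into the injection and DMSO-corrected. Dose-response curves gave KD or fraction of sites occupied.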

Staphylococcus aureus [2] = experiment: Antimicrobial activity against Staphylococcus aureus CIP 76.25 by microdilution method in presence of 0.1% alpha-1-acid glycoprotein; assay type: functional
Method in brief: (§2)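 Broth microdilution MICs against S. aureus CIP 76.25 by CLSI (formerly NCCLS) standard methods, run in duplicate. Each test medium was supplemented with one serum component: 50% human serum, 4% HSA, 0.1% AGP or 1.6% human gamma globulins. These levels were chosen to match normal physiological concentrations. MIC was read as in standard testing.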

Staphylococcus aureus [3] = experiment: Antimicrobial activity against Staphylococcus aureus CIP 76.25 by microdilution method; assay type: functional
Method in brief: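 S. aureus CIP 76.25 MICs determined in duplicate by CLSI standard broth microdilution.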

Albumin [4] = target: T1, Albumin; experiment: Binding affinity to first site on human serum albumin by SPR; assay type: ADME; method in brief: as §1
[5] = Binding affinity to human alpha-1-acid glycoprotein assessed as compound binding sites level by SPR; assay type: ADME
Method in brief: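 Ranking by SPR at 25°C. AGP was PDEA-modified and thiol-coupled to a CM5 chip; a reference surface carried no protein. Drugs at 250 µM in PBS with 5% DMSO were injected in randomized duplicates for 30 s at 50 µl/min. Responses were DMSO-calibration-corrected and normalized to a 10,000-RU immobilization level. Experiments were run in triplicate, mean ± SE.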

Staphylococcus aureus [6] = experiment: Antimicrobial activity against Staphylococcus aureus CIP 76.25 by microdilution method in presence of 4% human serum albumin; assay type: functional; method in brief: as §2
Staphylococcus aureus [7] = experiment: Antimicrobial activity against Staphylococcus aureus CIP 76.25 by microdilution method in presence of 50% human serum; assay type: functional; method in brief: as §2
[8] = Protein binding in serum; assay type: ADME, cell-free; conditions: read-out: PB (converted)
Staphylococcus aureus [9] = experiment: Antimicrobial activity against Staphylococcus aureus CIP 76.25 by microdilution method in presence of 1.6% gamma globulin; assay type: functional; method in brief: as §2
Albumin [10] = target: T1, Albumin; experiment: Binding affinity to human serum albumin assessed as fraction of binding sites occupied by compound at 22 to 44 ug/ml by SPR; assay type: ADME; conditions: isolated protein
Method in brief: (§3)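 HSA amine-coupled on CM5 chip at 25°C, with a reference flow cell lacking protein. Compound in PBS with 5% DMSO, injected at 400 to 0.1 µM in twofold dilutions, 50 µl/min, 30 s association and 30 s dissociation. Reference-subtracted responses read 10 s into injection and DMSO-corrected. Fraction of sites occupied plotted against drug concentration from dose-response curves.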

Albumin [11] = target: T1, Albumin; experiment: Binding affinity to human serum albumin assessed as fraction of binding sites occupied by compound at 180 ug/ml by SPR; assay type: ADME; conditions: isolated protein; method in brief: as §3
Albumin [12] = target: T1, Albumin; experiment: Binding affinity to human serum albumin assessed as fraction of binding sites occupied by compound at 160 ug/ml by SPR; assay type: ADME; conditions: isolated protein; method in brief: as §3
Albumin [13] = target: T1, Albumin; experiment: Binding affinity to human serum albumin assessed as fraction of binding sites occupied by compound at 215 to 430 ug/ml by SPR; assay type: ADME; conditions: isolated protein; method in brief: as §3
Albumin [14] = target: T1, Albumin; experiment: Binding affinity to human serum albumin assessed as fraction of binding sites occupied by compound at 20 ug/ml by SPR; assay type: ADME; conditions: isolated protein; method in brief: as §3
Albumin [15] = target: T1, Albumin; experiment: Binding affinity to human serum albumin assessed as fraction of binding sites occupied by compound at >325 ug/ml by SPR; assay type: ADME; conditions: isolated protein; method in brief: as §1
Albumin [16] = target: T1, Albumin; experiment: Binding affinity to human serum albumin assessed as fraction of binding sites occupied by compound at 80 to 120 ug/ml by SPR; assay type: ADME; conditions: isolated protein; method in brief: as §1
Albumin [17] = target: T1, Albumin; experiment: Binding affinity to human serum albumin assessed as fraction of binding sites occupied by compound at 245 ug/ml by SPR; assay type: ADME; conditions: isolated protein; method in brief: as §1
Albumin [18] = target: T1, Albumin; experiment: Binding affinity to human serum albumin assessed as fraction of binding sites occupied by compound at 146 to 220 ug/ml by SPR; assay type: ADME; conditions: isolated protein; method in brief: as §1
Albumin [19] = target: T1, Albumin; experiment: Binding affinity to human serum albumin assessed as fraction of binding sites occupied by compound at 120 ug/ml by SPR; assay type: ADME; conditions: isolated protein; method in brief: as §1
Albumin [20] = target: T1, Albumin; experiment: Binding affinity to human serum albumin assessed as fraction of binding sites occupied by compound at 60 ug/ml by SPR; assay type: ADME; conditions: isolated protein; method in brief: as §1
Albumin [21] = target: T1, Albumin; experiment: Binding affinity to human serum albumin assessed as fraction of binding sites occupied by compound at 7 to 15 ug/ml by SPR; assay type: ADME; conditions: isolated protein; method in brief: as §1

T1 sequence (P02768 whole entry): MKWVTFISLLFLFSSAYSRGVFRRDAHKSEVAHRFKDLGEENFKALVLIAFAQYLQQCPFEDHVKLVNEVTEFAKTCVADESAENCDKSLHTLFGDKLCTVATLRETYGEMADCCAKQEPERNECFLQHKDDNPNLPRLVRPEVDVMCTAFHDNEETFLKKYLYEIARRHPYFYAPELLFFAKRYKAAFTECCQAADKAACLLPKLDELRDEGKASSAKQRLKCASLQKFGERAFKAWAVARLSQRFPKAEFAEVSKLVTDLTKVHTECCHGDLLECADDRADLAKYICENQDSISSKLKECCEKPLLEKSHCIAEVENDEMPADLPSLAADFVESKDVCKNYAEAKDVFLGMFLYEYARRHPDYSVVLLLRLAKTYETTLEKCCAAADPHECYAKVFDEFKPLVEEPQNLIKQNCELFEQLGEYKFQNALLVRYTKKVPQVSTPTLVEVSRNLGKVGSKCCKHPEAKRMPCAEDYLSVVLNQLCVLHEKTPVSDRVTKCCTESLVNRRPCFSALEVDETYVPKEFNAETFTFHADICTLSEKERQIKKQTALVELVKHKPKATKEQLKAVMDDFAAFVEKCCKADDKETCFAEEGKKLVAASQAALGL

Structure (SMILES) | MIC (Staphylococcus aureus [2]) [mg/L] | MIC (Staphylococcus aureus [3]) [mg/L] | Kd (Albumin [4]) [µM] | Ratio [5] | MIC (Staphylococcus aureus [6]) [mg/L] | MIC (Staphylococcus aureus [7]) [mg/L] | fraction unbound [8] | MIC (Staphylococcus aureus [9]) [mg/L] | also measured
CCC[C@@H]1C[C@@H](C(=O)N[C@@H]([C@H]2O[C@H](SC)[C@H](O)[C@@H](O)[C@H]2O)[C@@H](C)O)N(C)C1 [LINCOMYCIN] | 2 | 0.391 (≈ 0.962 µM) | 12 | < 1 | 2 | 2 | 0.25 | 1 | Ratio (Albumin [1]): 0.5
CO/N=C(\C(=O)N[C@@H]1C(=O)N2C(C(=O)O)=C(COC(C)=O)CS[C@H]12)c1csc(N)n1 [CEFOTAXIME] | 1 | 0.781 (≈ 1.71 µM) | 12 | < 1 | 1 | 4 | 0.97 | 2 | Ratio (Albumin [10]): 0.5; Ratio (Albumin [11]): 1
CN[C@H](CC(C)C)C(=O)N[C@H]1C(=O)N[C@@H](CC(N)=O)C(=O)N[C@H]2C(=O)N[C@H]3C(=O)N[C@H](C(=O)N[C@H](C(=O)O)c4cc(O)cc(O)c4-c4cc3ccc4O)[C@H](O)c3ccc(c(Cl)c3)Oc3cc2cc(c3O[C@@H]2O[C@H](CO)[C@@H](O)[C@H](O)[C@H]2O[C@H]2C[C@](C)(N)[C@H](O)[C@H](C)O2)Oc2ccc(cc2Cl)[C@H]1O [VANCOMYCIN] | – | 0.781 (≈ 0.539 µM) | 12 | – | – | – | 0.9 | – | –
CC(=O)O[C@H]1C[C@@]2(C)[C@@H](C[C@@H](O)[C@H]3[C@@]4(C)CC[C@@H](O)[C@@H](C)[C@@H]4CC[C@@]32C)/C1=C(\CCC=C(C)C)C(=O)O [FUSIDIC ACID] | 2 | 0.049 (≈ 0.0948 µM) | 12 | < 1 | 256 | 1020 | 0.03 | 2 | Ratio (Albumin [12]): 1; Ratio (Albumin [13]): 1.5; Ratio (Albumin [14]): 0.5
CN(C)c1ccc(O)c2c1C[C@H]1C[C@H]3[C@H](N(C)C)C(O)=C(C(N)=O)C(=O)[C@@]3(O)C(O)=C1C2=O [MINOCYCLINE] | 1 | 0.195 (≈ 0.426 µM) | 12 | < 1 | 4 | 4 | 0.46 | 1 | –
CC1COc2c(N3CCN(C)CC3)c(F)cc3c(=O)c(C(=O)O)cn1c23 (configuration not stated) [OFLOXACIN] | 1 | 0.195 (≈ 0.54 µM) | 12 | – | 1 | 2 | – | 2 | –
CO[C@H]1/C=C/O[C@@]2(C)Oc3c(C)c(O)c4c(O)c(c(/C=N/N5CCN(C)CC5)c(O)c4c3C2=O)NC(=O)/C(C)=C\C=C\[C@H](C)[C@H](O)[C@@H](C)[C@@H](O)[C@@H](C)[C@H](OC(C)=O)[C@@H]1C [RIFAMPIN] | 1 | 0.049 (≈ 0.0595 µM) | 12 | < 1 | 4 | 4 | 0.36 | 2 | Ratio (Albumin [15]): 1.5; Ratio (Albumin [16]): 1; Ratio (Albumin [17]): 0.5
CC[C@H]1OC(=O)[C@H](C)[C@@H](O[C@H]2C[C@@](C)(OC)[C@@H](O)[C@H](C)O2)[C@H](C)[C@@H](O[C@@H]2O[C@H](C)C[C@H](N(C)C)[C@H]2O)[C@](C)(O)C[C@@H](C)C(=O)[C@H](C)[C@@H](O)[C@]1(C)O [ERYTHROMYCIN] | 2 | 0.195 (≈ 0.266 µM) | 12 | < 1 | 2 | 2 | 0.81 | 2 | Ratio (Albumin [18]): 0.5
CO[C@@H]1[C@@H](OC(N)=O)[C@@H](O)[C@H](Oc2ccc3c(O)c(NC(=O)c4ccc(O)c(CC=C(C)C)c4)c(=O)oc3c2C)OC1(C)C [NOVOBIOCIN] | 2 | 0.049 (≈ 0.08 µM) | 12 | < 1 | 256 | 1020 | – | 2 | Ratio (Albumin [19]): 1.5; Ratio (Albumin [20]): 1; Ratio (Albumin [21]): 0.5
